Laboratory results from ChEMBL document CHEMBL3120154, “2-[N-Alkyl(R-phenyl)-aminomethyl]-3-phenyl-7-trifluoromethylquinoxalines as anticancer agents inhibitors of folate enzymes” (Eur J Med Chem, 2014).

What was measured:
Thymidylate synthase = Thymidylate synthase (Homo sapiens, UniProt P04818); experiment: Competitive inhibition of human thymidylate synthase by spectrophotometry
MCF7 [1] = experiment: Cytotoxicity against human MCF7 cells assessed as cell growth at 10^-4 M after 48 hrs by alamar blue assay relative to untreated control; format: functional; details: MCF7, 48 h, read-out: Activity
Procedure, shortened: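 Three-cell-line prescreen. Each line was inoculated and preincubated on a microtiter plate, then the agent was added at a single concentration (10^-4 or 10^-5 M) and incubated 48 h. Endpoint was measured with alamar blue, and growth is reported as a percentage of untreated control cells.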

U-251 = experiment: Cytotoxicity against human U251 cells at 10^-4 M after 48 hrs by SRB assay; format: functional; details: U-251, 48 h, read-out: GI
Procedure, shortened: (§1)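 Second-stage screen in the 60-cell-line human tumor panel at NCI, over a 5-log range (100, 10, 1, 0.1, 0.01 micromolar). Cells were exposed to drug for 48 h and growth was estimated with a sulforhodamine B protein stain. The value is percent growth inhibition at each concentration.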

RPMI-8226 = experiment: Cytotoxicity against human RPMI8226 cells at 10^-4 M after 48 hrs by SRB assay; format: functional; details: RPMI-8226, 48 h, read-out: GI; procedure, shortened: as §1
OVCAR-8 = experiment: Cytotoxicity against human OVCAR8 cells at 10^-4 M after 48 hrs by SRB assay; format: functional; details: OVCAR-8, 48 h, read-out: GI; procedure, shortened: as §1
UACC-62 = experiment: Cytotoxicity against human UACC62 cells at 10^-4 M after 48 hrs by SRB assay; format: functional; details: UACC-62, 48 h, read-out: GI; procedure, shortened: as §1
SK-MEL-28 = experiment: Cytotoxicity against human SK-MEL-28 cells at 10^-4 M after 48 hrs by SRB assay; format: functional; details: SK-MEL-28, 48 h, read-out: GI; procedure, shortened: as §1
NCI-H23 = experiment: Cytotoxicity against human NCI-H23 cells at 10^-4 M after 48 hrs by SRB assay; format: functional; details: NCI-H23, 48 h, read-out: GI
Procedure, shortened: (§2)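 Run in the NCI 60-cell-line screen after a three-line prescreen. Cells got a 48 h drug exposure; viability/growth was estimated with the sulforhodamine B protein assay. Growth inhibition (I%) was recorded at 100, 10, 1, 0.1 and 0.01 micromolar. Percent growth is relative to untreated control cells, and negative values indicate cell kill.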

HCT-15 = experiment: Cytotoxicity against human HCT15 cells at 10^-4 M after 48 hrs by SRB assay; format: functional; details: HCT-15, 48 h, read-out: GI
Procedure, shortened: (§3)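 Run by NCI on its 60-line human tumor cell panel, after a three-cell-line prescreen. Cells were exposed to drug for 48 h over a 5-log range: 100, 10, 1, 0.1 and 0.01 micromolar. Growth was estimated by sulforhodamine B (SRB) protein staining. Percent growth inhibition (I%) was recorded at each concentration relative to untreated control cells.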

SN12C = experiment: Cytotoxicity against human SN12C cells at 10^-4 M after 48 hrs by SRB assay; format: functional; details: read-out: GI; procedure, shortened: as §1
BT-549 = experiment: Cytotoxicity against human BT549 cells at 10^-4 M after 48 hrs by SRB assay; format: functional; details: BT-549, 48 h, read-out: GI; procedure, shortened: as §3
SW-620 = experiment: Cytotoxicity against human SW620 cells at 10^-4 M after 48 hrs by SRB assay; format: functional; details: SW-620, 48 h, read-out: GI; procedure, shortened: as §1
ACHN = experiment: Cytotoxicity against human ACHN cells at 10^-4 M after 48 hrs by SRB assay; format: functional; details: read-out: GI; procedure, shortened: as §3
HCC 2998 = experiment: Cytotoxicity against human HCC2998 cells at 10^-4 M after 48 hrs by SRB assay; format: functional; details: HCC 2998, 48 h, read-out: GI; procedure, shortened: as §3
[2] = Cytotoxicity against human UACC257 cells at 10^-4 M after 48 hrs by SRB assay; format: functional; details: UACC-257, 48 h, read-out: GI; procedure, shortened: as §1
NCI-H460 = experiment: Cytotoxicity against human NCI-H460 cells at 10^-4 M after 48 hrs by SRB assay; format: functional; details: NCI-H460, 48 h, read-out: GI; procedure, shortened: as §2
LOX IMVI = experiment: Cytotoxicity against human LOXIMVI cells at 10^-4 M after 48 hrs by SRB assay; format: functional; details: read-out: GI; procedure, shortened: as §2
HT-29 = experiment: Cytotoxicity against human HT-29 cells at 10^-4 M after 48 hrs by SRB assay; format: functional; details: HT-29, 48 h, read-out: GI; procedure, shortened: as §3
MCF7 [3] = experiment: Cytotoxicity against human MCF7 cells at 10^-4 M after 48 hrs by SRB assay; format: functional; details: MCF7, 48 h, read-out: GI; procedure, shortened: as §2
SF-295 = experiment: Cytotoxicity against human SF295 cells at 10^-4 M after 48 hrs by SRB assay; format: functional; details: SF-295, 48 h, read-out: GI; procedure, shortened: as §1
A549 = experiment: Cytotoxicity against human A549 cells at 10^-4 M after 48 hrs by SRB assay; format: functional; details: A549, 48 h, read-out: GI; procedure, shortened: as §3
MOLT-4 = experiment: Cytotoxicity against human MOLT4 cells at 10^-4 M after 48 hrs by SRB assay; format: functional; details: MOLT-4, 48 h, read-out: GI; procedure, shortened: as §2
SF-268 = experiment: Cytotoxicity against human SF268 cells assessed as cell growth at 10^-4 M after 48 hrs by alamar blue assay relative to untreated control; format: functional; details: SF-268, 48 h, read-out: Activity
Procedure, shortened: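 Three-cell-line prescreen at NCI. Each line was seeded and pre-incubated, then given a single concentration (10^-4 or 10^-5 M) and incubated for 48 h. The end-point was alamar blue. The value is percent growth of treated cells versus untreated control cells, with negative numbers indicating cell kill.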

[4] = Cytotoxicity against human OVCAR5 cells at 10^-4 M after 48 hrs by SRB assay; format: functional; details: OVCAR-5, 48 h, read-out: GI; procedure, shortened: as §1
M14 = experiment: Cytotoxicity against human M14 cells at 10^-4 M after 48 hrs by SRB assay; format: functional; details: M14, 48 h, read-out: GI; procedure, shortened: as §2
SK-MEL-5 = experiment: Cytotoxicity against human SK-MEL-5 cells at 10^-4 M after 48 hrs by SRB assay; format: functional; details: SK-MEL-5, 48 h, read-out: GI; procedure, shortened: as §1
[5] = Cytotoxicity against human Hs578T cells at 10^-4 M after 48 hrs by SRB assay; format: functional; details: Hs-578T, read-out: GI; procedure, shortened: as §3
IGROV-1 = experiment: Cytotoxicity against human IGROV1 cells at 10^-4 M after 48 hrs by SRB assay; format: functional; details: IGROV-1, 48 h, read-out: GI; procedure, shortened: as §3
K562 = experiment: Cytotoxicity against human K562 cells at 10^-4 M after 48 hrs by SRB assay; format: functional; details: K562, 48 h, read-out: GI; procedure, shortened: as §2
SK-MEL-2 = experiment: Cytotoxicity against human SK-MEL-2 cells at 10^-4 M after 48 hrs by SRB assay; format: functional; details: SK-MEL-2, 48 h, read-out: GI; procedure, shortened: as §1
KM12 = experiment: Cytotoxicity against human KM12 cells at 10^-4 M after 48 hrs by SRB assay; format: functional; details: KM12, 48 h, read-out: GI; procedure, shortened: as §2
NCI-H322M = experiment: Cytotoxicity against human NCI-H322M cells at 10^-4 M after 48 hrs by SRB assay; format: functional; details: read-out: GI; procedure, shortened: as §2
CAKI-1 = experiment: Cytotoxicity against human Caki1 cells at 10^-4 M after 48 hrs by SRB assay; format: functional; details: CAKI-1, 48 h, read-out: GI; procedure, shortened: as §3

Chain of Thymidylate synthase (P04818 whole entry): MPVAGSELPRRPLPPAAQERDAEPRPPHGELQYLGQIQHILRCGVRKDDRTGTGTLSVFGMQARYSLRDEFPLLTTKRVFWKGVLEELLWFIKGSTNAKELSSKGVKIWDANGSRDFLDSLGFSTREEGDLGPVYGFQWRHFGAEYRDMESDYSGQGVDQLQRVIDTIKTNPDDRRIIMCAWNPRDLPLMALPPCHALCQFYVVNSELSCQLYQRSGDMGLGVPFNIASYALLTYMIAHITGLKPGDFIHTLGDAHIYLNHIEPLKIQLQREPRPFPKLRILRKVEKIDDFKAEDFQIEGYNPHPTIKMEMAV

Structure (SMILES)	growth at 100 µM (MCF7 [1]) [%]	inhibition of growth at 100 µM (U-251) [%]	inhibition of growth at 100 µM (RPMI-8226) [%]	inhibition of growth at 100 µM (OVCAR-8) [%]	inhibition of growth at 100 µM (UACC-62) [%]	inhibition of growth at 100 µM (SK-MEL-28) [%]	inhibition of growth at 100 µM (NCI-H23) [%]	inhibition of growth at 100 µM (HCT-15) [%]	inhibition of growth at 100 µM (SN12C) [%]	inhibition of growth at 100 µM (BT-549) [%]	inhibition of growth at 100 µM (SW-620) [%]	inhibition of growth at 100 µM (ACHN) [%]	inhibition of growth at 100 µM [2] [%]	inhibition of growth at 100 µM (NCI-H460) [%]	inhibition of growth at 100 µM (LOX IMVI) [%]	inhibition of growth at 100 µM (HT-29) [%]	inhibition of growth at 100 µM (MCF7 [3]) [%]	inhibition of growth at 100 µM (SF-295) [%]	inhibition of growth at 100 µM (A549) [%]	inhibition of growth at 100 µM (MOLT-4) [%]	also measured
C#CCN(Cc1nc2cc(C(F)(F)F)ccc2nc1-c1ccccc1)c1ccc(F)c(F)c1	40	59	107	98	73	< 40	52	82	75	67	82	56	146	90	77	70	94	74	107	82	Ki (Thymidylate synthase): 3560 nM; inhibition of growth at 100 µM (HCC 2998): 102%; growth at 100 µM (SF-268): 95%; inhibition of growth at 100 µM [4]: < 40%; inhibition of growth at 100 µM (M14): 41%; inhibition of growth at 100 µM (SK-MEL-5): 144%; inhibition of growth at 100 µM [5]: 70%; inhibition of growth at 100 µM (IGROV-1): 58%; inhibition of growth at 100 µM (K562): 78%
CCN(Cc1nc2cc(C(F)(F)F)ccc2nc1-c1ccccc1)c1ccc(OC)c(OC)c1	1	198	162	174	195	112	158	171	189	167	164	142	192	97	200	97	86	181	177	122	inhibition of growth at 100 µM (SK-MEL-2): 172%; inhibition of growth at 100 µM (KM12): 153%; inhibition of growth at 100 µM (HCC 2998): 174%; growth at 100 µM (SF-268): 0%; inhibition of growth at 100 µM [4]: 152%; inhibition of growth at 100 µM (M14): 194%; inhibition of growth at 100 µM (SK-MEL-5): 191%; inhibition of growth at 100 µM [5]: 162%; inhibition of growth at 100 µM (IGROV-1): 178%; inhibition of growth at 100 µM (K562): 160%; inhibition of growth at 100 µM (NCI-H322M): 96%; inhibition of growth at 100 µM (CAKI-1): 117%
C#CCN(Cc1nc2cc(C(F)(F)F)ccc2nc1-c1ccccc1)c1ccc(C)cc1	58	181	44	77	188	200	196	181	135	104	79	193	110	96	178	200	84	150	84	85	Ki (Thymidylate synthase): 510 nM; inhibition of growth at 100 µM (SK-MEL-2): 136%; inhibition of growth at 100 µM (KM12): 161%; growth at 100 µM (SF-268): 89%; inhibition of growth at 100 µM [4]: 200%; inhibition of growth at 100 µM (M14): 186%; inhibition of growth at 100 µM (SK-MEL-5): 158%; inhibition of growth at 100 µM [5]: 113%; inhibition of growth at 100 µM (IGROV-1): 79%; inhibition of growth at 100 µM (NCI-H322M): 180%; inhibition of growth at 100 µM (CAKI-1): 147%
